In the library only some 3.7% were active in any assay of this set; here they are far more common.
hERG protect – compounds protecting human hERG from proarrhythmic drug block; 310,000 compounds, 0.51% hits; AID 1511; CHO-hERG, FluxOR thallium flux, dofetilide IC70 present; Q12809; activation (rescue from dofetilide block), less the hit threshold, % at 10 µM;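 active = activation above the mean of controls blocked by dofetilide plus 5 SD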;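 note: thallium influx through hERG after potassium depolarization seen as dye fluorescence rise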
Target sequence (Q12809 whole entry, looked up): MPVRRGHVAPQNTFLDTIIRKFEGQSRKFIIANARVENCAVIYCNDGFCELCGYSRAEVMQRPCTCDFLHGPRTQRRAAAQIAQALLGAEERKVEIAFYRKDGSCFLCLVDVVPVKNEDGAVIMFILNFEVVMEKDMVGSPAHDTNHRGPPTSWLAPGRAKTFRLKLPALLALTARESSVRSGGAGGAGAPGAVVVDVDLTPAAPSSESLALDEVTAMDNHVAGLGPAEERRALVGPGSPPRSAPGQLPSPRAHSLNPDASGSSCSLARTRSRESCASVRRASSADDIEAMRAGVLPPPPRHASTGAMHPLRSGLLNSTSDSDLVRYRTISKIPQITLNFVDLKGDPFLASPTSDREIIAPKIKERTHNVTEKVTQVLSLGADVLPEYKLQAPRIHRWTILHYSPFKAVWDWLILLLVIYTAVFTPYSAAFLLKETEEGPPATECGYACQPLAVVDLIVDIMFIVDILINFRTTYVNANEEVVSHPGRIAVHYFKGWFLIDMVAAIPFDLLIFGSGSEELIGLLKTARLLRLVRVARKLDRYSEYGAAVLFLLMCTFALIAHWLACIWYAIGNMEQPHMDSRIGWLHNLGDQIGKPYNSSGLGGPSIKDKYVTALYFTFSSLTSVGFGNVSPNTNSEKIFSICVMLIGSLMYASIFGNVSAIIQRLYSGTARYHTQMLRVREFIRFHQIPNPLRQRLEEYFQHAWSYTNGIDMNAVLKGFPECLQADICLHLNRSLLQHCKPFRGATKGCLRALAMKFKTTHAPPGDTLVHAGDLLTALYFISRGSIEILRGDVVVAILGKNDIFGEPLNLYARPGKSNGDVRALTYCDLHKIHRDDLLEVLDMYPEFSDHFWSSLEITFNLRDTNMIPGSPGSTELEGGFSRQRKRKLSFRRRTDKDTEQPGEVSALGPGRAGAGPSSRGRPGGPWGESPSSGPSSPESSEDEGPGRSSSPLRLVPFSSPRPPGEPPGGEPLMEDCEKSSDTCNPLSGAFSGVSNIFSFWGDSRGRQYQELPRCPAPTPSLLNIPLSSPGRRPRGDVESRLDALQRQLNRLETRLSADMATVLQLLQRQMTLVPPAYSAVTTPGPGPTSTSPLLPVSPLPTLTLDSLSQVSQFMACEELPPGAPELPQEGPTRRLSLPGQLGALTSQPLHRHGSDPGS
KCNQ1 block – blocks the human KCNQ1 potassium channel; CHO-K1 KCNQ1, FluxOR thallium flux fluorescence; active compounds read high; B-score at 10 µM; 310,000 compounds, 1.3% hits; AID 2642;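 active = compounds whose thallium flux B-score, printed positive for inhibition, exceeds three library SD while starting fluorescence stays within three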;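 note: channel opened by potassium depolarization with thallium stimulus after 20 min compound exposure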
Kir21 inh – inhibitors of mouse Kir2.1 inward-rectifier potassium channel; P35561; 310,000 compounds, 0.85% hits; AID 1672; HEK293-Kir2.1, FluxOR thallium flux fluorescence; active compounds read low; B-score at 10 µM;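 active = fluorescence ratio B-score at or below minus 3 SD of library scores, with starting-brightness B-score within 2 SD, cut at about -4.2 in these data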;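 note: channel flux triggered by added potassium and thallium sulfate stimulus; B-score of peak minus minimum fluorescence over baseline after thallium stimulus; more negative B-score means stronger Kir2.1 block with less thallium influx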
KCNQ1 act – potentiates or activates the human KCNQ1 potassium channel; 310,000 compounds, 0.35% hits; B-score at 10 µM; CHO-K1 KCNQ1, thallium flux FluxOR fluorescence; active compounds read high;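 active = fluorescence ratio B-score, a plate-corrected score, at least three library SD, with initial intensity B-score within 5 SD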
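System: CHO-K1 cells stably expressing KCNQ1 / Medium: assay buffer for compound exposure, DMSO matched across wells / Reagent: thallium- and potassium-containing depolarizing buffer / Compound: one concentration, matched DMSO / Incubation: 20 min compound pretreatment at room temperature / Measured by: kinetic FluxOR fluorescence, 10 s baseline plus 110 s post-stimulus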
KCNK9 inh – inhibitors of human KCNK9 two-pore domain potassium channel. Q9NPC2. B-score at 10 µM. 310,000 compounds, 1.2% hits. HEK293 KCNK9, FluxOR thallium flux fluorescence; active compounds read low;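 active = ratio B-score over 3 SD below the library mean, with starting fluorescence within 5 SD of its mean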;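 note: negative B-score means less thallium flux so channel inhibition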
KCNK3 inh – human KCNK3 channel inhibition, primary screen | CHO-KCNK3 thallium flux, FluxOR fluorescence; active compounds read low | B-score at 10 µM | 340,000 compounds, 0.84% hits | AID 602410;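 active = B-score under library mean minus 4 SD, starting fluorescence ratio at most library mean plus 5 SD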;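 note: more negative B-score means stronger inhibition of thallium flux through KCNK3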
KCNK9 block conf – confirmation of human KCNK9 potassium channel inhibitors; shares compounds with KCNK9 inh; HEK293 KCNK9 cells, FluxOR thallium flux fluorescence; 4,900 compounds, 43% hits; inhibition, % at 10 µM;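 active = thallium signal inhibited by more than 5 SD of the compound-free buffer control wells, on both duplicate plates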;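 note: 0% = assay buffer control wells without compound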
Kir21 sel – selectivity of KCNK9 modulators against mouse Kir2.1 | shares compounds with KCNK9 inh | Kir2.1 cells, FluxOR thallium flux fluorescence | inhibition, % at 10 µM | 4,900 compounds, 4% hits;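 active = thallium signal drop more than 5 SD beyond the mean of the no-compound control wells, seen in both duplicate plates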;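 note: signal is fluorescence rise after thallium addition divided by baseline fluorescence; plate controls were assay buffer only for no effect and full block by chlorpromazine control for full effect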
HEK293 Tl ctr – non-induced cell nonspecific activity of KCNK9 modulators. shares compounds with KCNK9 inh. inhibition, % at 10 µM. 4,900 compounds, 40% hits. non-induced KCNK9-HEK293, FluxOR thallium flux. AID 492997;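 active = thallium signal drop beyond 5 SD of the untreated control mean, on both duplicate plates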;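 note: plate controls were buffer only IC0 wells for no effect and SID17386958 at its maximal inhibitory level for full effect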
An asterisk follows results filed as active.

Results for Cc1ccc(CSCC(=O)NCCc2ccccc2)cc1 ?
hERG protect: -9.4; KCNQ1 block: inactive; Kir21 inh: -0.81; KCNQ1 act: inactive; KCNK9 inh: inactive; KCNK3 inh: inactive; KCNK9 block conf: inactive; Kir21 sel: inactive; HEK293 Tl ctr: inactive

How did COc1cc(C(=O)Nc2cccc3c2CCCC3)cc(OC)c1OC do in these assays?
hERG protect: -3.7; KCNQ1 block: inactive; Kir21 inh: 1.48; KCNQ1 act: inactive; KCNK9 inh: inactive; KCNK3 inh: inactive

What do the screens show for `Cc1ccc(NS(=O)(=O)c2cc(C(=O)NCCSc3ccc(C)cc3)ccc2C)cc1`?
hERG protect: -2.8; KCNQ1 block: inactive; Kir21 inh: -0.29; KCNQ1 act: inactive; KCNK9 inh: inactive; KCNK3 inh: inactive; KCNK9 block conf: inactive; Kir21 sel: inactive; HEK293 Tl ctr: inactive

How did CCN(CC)S(=O)(=O)c1cccc(NC(=O)CN2C(=O)c3ccc([N+](=O)[O-])cc3C2=O)c1 do in these assays?
hERG protect: -6.9; KCNQ1 block: inactive; Kir21 inh: 0.17; KCNQ1 act: inactive; KCNK9 inh: inactive; KCNK3 inh: inactive

How did COc1ccccc1C/C(N)=N/OC(=O)COc1cc(C)cc(C)c1C do in these assays?
hERG protect: -3.5; KCNQ1 block: inactive; Kir21 inh: -0.7; KCNQ1 act: inactive; KCNK9 inh: inactive; KCNK3 inh: inactive

How did CCCn1c(N)c(C(=O)CN(C)CC(=O)Nc2c(C)cc(C)cc2C)c(=O)[nH]c1=O do in these assays?
KCNK3 inh: inactive

How did COc1cccc(/C=N/Nc2ncnc(Cl)c2N)c1O do in these assays?
hERG protect: 0.1; KCNQ1 block: inactive; Kir21 inh: -0.01; KCNQ1 act: inactive; KCNK9 inh: inactive; KCNK3 inh: inactive

How did CCOC(=O)c1cccc(NC(=O)CSc2nnnn2C)c1 do in these assays?
hERG protect: -12.1; KCNQ1 block: inactive; Kir21 inh: 0.31; KCNQ1 act: inactive; KCNK9 inh: inactive; KCNK3 inh: inactive

How did COCCn1c(C)cc(C(=O)COC(=O)c2c(C)nn(Cc3ccccc3)c2C)c1C do in these assays?
hERG protect: -6.3; KCNQ1 block: inactive; Kir21 inh: -1.15; KCNQ1 act: inactive; KCNK9 inh: inactive; KCNK3 inh: inactive; KCNK9 block conf: inactive; Kir21 sel: inactive; HEK293 Tl ctr: inactive

What do the screens show for `CN1c2ccccc2N(C)C1c1ccc2c(c1)OCO2`?
hERG protect: -10.7; KCNQ1 block: inactive; Kir21 inh: 0.98; KCNQ1 act: inactive; KCNK9 inh: inactive; KCNK3 inh: inactive

What do the screens show for `O=C(CSc1ccc(Cl)cc1)N1CCN(c2ncc(C(F)(F)F)cc2Cl)CC1`?
hERG protect: -5.9; KCNQ1 block: inactive; Kir21 inh: 0.6; KCNQ1 act: inactive; KCNK9 inh: inactive; KCNK3 inh: inactive; KCNK9 block conf: inactive; Kir21 sel: inactive; HEK293 Tl ctr: inactive

What do the screens show for `O=C(NN1C(=O)C2C3CCC(O3)C2C1=O)c1ccco1` (stereo not drawn)?
hERG protect: -4.6; KCNQ1 block: inactive; Kir21 inh: 1.99; KCNQ1 act: inactive; KCNK9 inh: inactive; KCNK3 inh: inactive

How did COc1cc(C(=O)NCc2ccc(S(N)(=O)=O)cc2)ccc1OCC(=O)N1CCOCC1 do in these assays?
KCNK3 inh: inactive

What do the screens show for `Cc1ccc(NC(=O)CN2C(=O)c3ccccc3C2=O)nc1`?
hERG protect: -1.0; KCNQ1 block: inactive; Kir21 inh: -1.02; KCNQ1 act: inactive; KCNK9 inh: inactive; KCNK3 inh: inactive

What do the screens show for `Cc1cc(C(=O)CSc2ncnc3ccccc23)c(C)n1C1CC1`?
KCNK3 inh: inactive

Results for COc1ccc(CN2CCN(CCSc3ccc(C)cc3)CC2)c(OC)c1OC ?
hERG protect: -2.5; KCNQ1 block: inactive; Kir21 inh: 0.33; KCNQ1 act: inactive; KCNK9 inh: inactive; KCNK3 inh: inactive; KCNK9 block conf: inactive; Kir21 sel: inactive; HEK293 Tl ctr: inactive

Results for O=C(Nc1nc(-c2cc3ccccc3oc2=O)cs1)c1ccc(Br)o1 ?
hERG protect: -2.8; KCNQ1 block: inactive; Kir21 inh: 0.44; KCNQ1 act: inactive; KCNK9 inh: -9.93*; KCNK3 inh: inactive; KCNK9 block conf: 26.5%*; Kir21 sel: inactive; HEK293 Tl ctr: inactive

How did CCOC(=O)c1c(-c2ccccc2)csc1NC(=O)CSc1nc(C)cc(C)n1 do in these assays?
hERG protect: -9.9; KCNQ1 block: inactive; Kir21 inh: 0.33; KCNQ1 act: inactive; KCNK9 inh: inactive; KCNK3 inh: inactive; KCNK9 block conf: inactive; Kir21 sel: inactive; HEK293 Tl ctr: inactive

What do the screens show for `C/C(=N/NC(=O)c1cc(-c2ccc(Cl)s2)[nH]n1)c1ccco1`?
hERG protect: -3.0; KCNQ1 block: inactive; Kir21 inh: -0.88; KCNQ1 act: inactive; KCNK9 inh: inactive; KCNK3 inh: inactive

Results for CN1CC=C2C(C#N)=C(N)C(C#N)(C#N)C(c3ccsc3)C2C1 (stereo not drawn) ?
hERG protect: -9.7; KCNQ1 block: inactive; Kir21 inh: -0.22; KCNQ1 act: inactive; KCNK9 inh: inactive; KCNK3 inh: inactive

What do the screens show for `COc1ccc(/C=C(/CC(=O)NCc2ccc(Cl)cc2)c2nc3ccccc3s2)cc1`?
hERG protect: -5.5; KCNQ1 block: inactive; Kir21 inh: 0.96; KCNQ1 act: inactive; KCNK9 inh: -18.9*; KCNK3 inh: inactive; KCNK9 block conf: 65.5%*; Kir21 sel: inactive; HEK293 Tl ctr: 46.5%*

What do the screens show for `CC(C)CC(c1nnnn1C(C)C)N1CCN(c2cccc(Cl)c2)CC1` (stereo not drawn)?
hERG protect: -5.2; KCNQ1 block: inactive; Kir21 inh: 0.51; KCNQ1 act: inactive; KCNK9 inh: -9.86*; KCNK3 inh: inactive; KCNK9 block conf: 43.5%*; Kir21 sel: inactive; HEK293 Tl ctr: 39.5%*

How did O=C(CCCOc1ccccc1)NC1CCCc2ccccc21 (stereo not drawn) do in these assays?
hERG protect: -5.4; KCNQ1 block: inactive; Kir21 inh: 1.24; KCNQ1 act: inactive; KCNK9 inh: inactive; KCNK3 inh: inactive; KCNK9 block conf: inactive; Kir21 sel: inactive; HEK293 Tl ctr: inactive

Bioassay records (PubChem BioAssay)
